Results as given in PMC4339548 (Clinica chimica acta; international journal of clinical …, 2015).
Like-named read-outs stand apart in the source and are kept apart here.

Tests used:
[1] = Urinary excretion of oral sugar probes; type: in vivo, human; details: for Percent urinary excretion of oral sugar probe: healthy subjects, oral cocktail, mean ± SD/SE; for Lactulose/Mannitol Ratio / Percent urinary excretion of oral sugar probe corrected for CrCl / Sucralose/Lactulose Ratio: mean ± SE; for % Total (of 24 h urinary excretion) corrected for CrCl / % Total (cum) corrected for CrCl: normalized for CrCl; for % Total (of 24 h urinary excretion) / % Total (cumulative): not normalized; for Percent urinary excretion of oral sugar probe corrected for CrCl: percent excretion divided by creatinine clearance; for % Total (cum) corrected for CrCl / % Total (cumulative): cumulative first 12 h; for Range of tertile means of 24 h percent excretion of oral dose: data divided into 3 tertile groups, lowest to highest excretion
[2] = ref [18], cited from earlier work
[3] = type: in vivo, human; details: 24 h
In short: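 Age- and BMI-matched controls and patients fasted overnight and emptied their bladders. At 6 AM they took 2 g mannitol, 7.5 g lactulose and 40 g sucrose in 8 oz water, plus 1 g sucralose in 2 capsules. Fasting continued 2 h, with no "diet" foods or drinks from 48 h before through the test. Urine was pooled over 24 h and sugars were measured as alditol acetates by GC (DB-225MS). Results were expressed as % of oral dose and as the sucralose/lactulose ratio.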

[4] = 12-24 hour, listed as lactulose
[5] = 12-24 hour, listed as sucralose

Row | Structure (SMILES) | Percent urinary excretion of oral sugar probe ([1]; 0-5 hour urine collection) | % Total (of 24 h urinary excretion) corrected for CrCl ([1]; 0-5 hour) | % Total (of 24 h urinary excretion) ([1]; 0-5 hour) | Percent urinary excretion of oral sugar probe corrected for CrCl ([1]; 0-5 hour) | Percent urinary excretion of oral sugar probe ([1]; 0-24 hour urine collection) | % Total (of 24 h urinary excretion) corrected for CrCl ([1]; 0-24 hour) | % Total (of 24 h urinary excretion) ([1]; 0-24 hour) | Percent urinary excretion of oral sugar probe corrected for CrCl ([1]; 0-24 hour) | Percent urinary excretion of oral sugar probe ([1]; 5-12 hour urine collection) | % Total (of 24 h urinary excretion) corrected for CrCl ([1]; 5-12 hour) | % Total (of 24 h urinary excretion) ([1]; 5-12 hour) | Percent urinary excretion of oral sugar probe corrected for CrCl ([1]; 5-12 hour) | Percent urinary excretion of oral sugar probe ([1]; 12-24 hour urine collection) | % Total (of 24 h urinary excretion) corrected for CrCl ([1]; 12-24 hour) | % Total (of 24 h urinary excretion) ([1]; 12-24 hour) | Percent urinary excretion of oral sugar probe corrected for CrCl ([1]; 12-24 hour) | % Total (cum) corrected for CrCl [1] | % Total (cumulative) [1] | Range of tertile means of 24 h percent excretion of oral dose [1] | also measured
1 | OC[C@H]1O[C@@H](O[C@@H]2[C@@H](CO)O[C@](O)(CO)[C@H]2O)[C@H](O)[C@@H](O)[C@H]1O [Lactulose, 4-o-β-D-galactopyranosyl-D-fructofuranose] | 0.95 ± 0.6% | 30% | 29.3% | 0.012 ± 0.001 | 3.11 ± 0.2% | 100% | 100% | 0.04 ± 0.002 | 1.1 ± 0.19% | 32.4% | 26.8% | 0.012 ± 0.002 | 1.4 ± 0.1% | 40% | 43.9% | 0.016 ± 0.001 | 60% | 56.1% | 0.5%-1.7% | Lactulose/Mannitol Ratio ([1]; 0-5 hour urine): 0.065 ± 0.05; Lactulose/Mannitol Ratio ([1]; 0-5 hour urine, listed as lactulose): .065; % Total (of 24 h urinary excretion) ([1]; 0-5 hour, listed as lactulose): 29.3%; Lactulose/Mannitol Ratio ([1]; 0-24 hour urine): 0.124 ± 0.010; Lactulose/Mannitol Ratio ([1]; 0-24 hour urine, listed as lactulose): 0.124; Lactulose/Mannitol Ratio ([1]; 5-12 hour urine): 0.25 ± 0.03; Lactulose/Mannitol Ratio ([1]; 5-12 hour urine, listed as lactulose): 0.25; Lactulose/Mannitol Ratio ([1]; 12-24 hour urine): 0.534 ± 0.11; Lactulose/Mannitol Ratio ([1]; 12-24 hour urine, listed as lactulose): 0.534; % Total (of 24 h urinary excretion) corrected for CrCl [1, 4]: 40%; % Total (of 24 h urinary excretion) [1, 4]: 43.9%; Variation of lactulose/mannitol (L/M) ratio over 24 h ([1]; across collection segments, peak in second 12 hours): more than 8 fold
2 | OC[C@@H](O)[C@@H](O)[C@H](O)[C@H](O)CO [Mannitol, D-mannitol] | 15.6 ± 0.8% | 52.9% | 61.5% | 0.18 ± 0.01 | 28.9 ± 1.3% | 99% | 100% | 0.34 ± 0.029 | 6.03 ± 0.96% | 22.6% | 20% | 0.077 ± 0.01 | 6.4 ± 1.3% | 23.5% | 18.5% | 0.08 ± 0.016 | 75.5% | 81.5% | – | % Total (of 24 h urinary excretion) corrected for CrCl ([1]; 0-5 hour, listed as mannitol): 52.9%; % Total (of 24 h urinary excretion) ([1]; 0-5 hour, listed as mannitol): 61.5%; % Total (of 24 h urinary excretion) corrected for CrCl ([1]; 12-24 hour, listed as mannitol): 23.5%; % Total (of 24 h urinary excretion) ([1]; 12-24 hour, listed as mannitol): 18.5%
3 | OC[C@H]1O[C@H](O[C@]2(CCl)O[C@H](CCl)[C@@H](O)[C@@H]2O)[C@H](O)[C@@H](O)[C@H]1Cl [Sucralose, 1,6-dichloro-1,6-dideoxy-β-D-fructofuranosyl-4-chloro-4-deoxy-α-D-glucopyranoside] | 0.5 ± 0.8% | 33.3% | 35.9% | 0.005 ± 0.001 | 1.23 ± 0.14% | 99.5% | 100% | 0.015 ± 0.002 | 0.51 ± 0.13% | 38% | 29.7% | 0.0057 ± 0.001 | 0.3 ± 0.04% | 28.2% | 34.4% | 0.004 ± 0.0006 | 71.3% | 65.6% | 0.4%-2.4% | 24 h mean urinary excretion sucralose value ([2]; Parkinson's disease patients (N=9), p ≤ 0.015 vs controls): 1.12 ± 0.1; 24 h mean urinary excretion sucralose value ([2]; healthy controls (N=10), BMI/age-matched): 0.58 ± 0.1; Sucralose/Lactulose Ratio ([1]; 0-5 hour urine): 0.53 ± 0.10; Sucralose/Lactulose Ratio ([1]; 0-5 hour urine, listed as sucralose): 0.53; % Total (of 24 h urinary excretion) corrected for CrCl ([1]; 0-5 hour, listed as sucralose): 33.3%; % Total (of 24 h urinary excretion) ([1]; 0-5 hour, listed as sucralose): 35.9%; Sucralose/Lactulose Ratio ([1]; 0-24 hour urine): 0.49 ± 0.08; Sucralose/Lactulose Ratio ([1]; 0-24 hour urine, listed as sucralose): 0.49; Sucralose/Lactulose Ratio ([1]; 5-12 hour urine): 0.54 ± 0.13; Sucralose/Lactulose Ratio ([1]; 5-12 hour urine, listed as sucralose): 0.54; Sucralose/Lactulose Ratio ([1]; 12-24 hour urine): 0.36 ± 0.06; Sucralose/Lactulose Ratio ([1]; 12-24 hour urine, listed as sucralose): 0.36; % Total (of 24 h urinary excretion) corrected for CrCl [1, 5]: 28.2%; % Total (of 24 h urinary excretion) [1, 5]: 34.4%; mean urinary excretion sucralose/lactulose ratio ([3]; Parkinson's disease patients (N=9), p ≤ 0.001 vs controls): 0.48 ± 0.1; mean urinary excretion sucralose/lactulose ratio ([3]; healthy controls (N=10)): 0.21± 0.1
4 | OC[C@H]1O[C@@](CO)(O[C@H]2O[C@H](CO)[C@@H](O)[C@H](O)[C@H]2O)[C@@H](O)[C@@H]1O [Sucrose, α-D-glucopyranosyl-β-D-fructofuranoside] | 0.5 ± 0.15% | 26.9% | 29.6% | 0.006 ± 0.0007 | 1.82 ± 0.17% | 94.6% | 100% | 0.0223 ± 0.002 | – | 26.9% | 27.4% | 0.006 ± 0.001 | 0.8 ± 0.7% | 40.8% | 43% | 0.009 ± 0.0009 | 53.8% | 57% | 0.3%-0.6% | –
